Only some compounds are listed: those with a hit (about 3.1% of all), similar ones and a draw of the others.
CFTR F508del cor = CFTR F508del correction in bronchial cells; CFBE cells, YFP halide quenching; stimulated with forskolin plus potentiator P3; % fluorescence drop versus neutral controls; activity (quench increase), % at 7.58 µM; hit rate 0.36% among 350,000;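 active = mean added fluorescence quench of at least 8% versus neutral control, with both replicates also reaching 8%; inconclusive = only one of the mean or replicate conditions met; inactive = mean below 8% and not both replicates reaching 8%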;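 note: cells transiently co-express mutant CFTR-F508del with the halide-sensitive YFP; corrector assay measuring rescue of mutant channel to the surface after 24 h compound exposure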
S100A4 MyoIIA = blocks human S100A4 binding to myosin IIA peptide. AID 652163. P26447. inhibition, % at 10.7 µM. S100A4/TAMRA-MyoIIA peptide fluorescence polarization. hit rate 0.14% among 360,000;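 active = mean inhibition of at least 70% across replicates, with every replicate also reaching that level; inconclusive = mean inhibition reaches 70% but some replicates fall short; inactive = mean inhibition below 70%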
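assay system = human S100A4 monomer with TAMRA-labelled myosin IIA peptide | also added = labelled myosin peptide probe, 5 nM | incubation = 5 min between mix addition and reading | control set = DMSO and TFP controls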
ERAP1 inh = ERAP1 (human) enzyme inhibition. recombinant ERAP1, Leu-AMC fluorescence, 60 min. inhibition, % at 10.7 µM. hit rate 0.15% among 340,000;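 active = mean replicate inhibition of at least 30%, or all replicates individually reaching that 30% level; inactive = mean below 30% and not every replicate reaching it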;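 note: 0% = neutral control wells and 100% = L-leucinethiol positive control wells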
Target sequence (Q9NZ08 whole entry, looked up): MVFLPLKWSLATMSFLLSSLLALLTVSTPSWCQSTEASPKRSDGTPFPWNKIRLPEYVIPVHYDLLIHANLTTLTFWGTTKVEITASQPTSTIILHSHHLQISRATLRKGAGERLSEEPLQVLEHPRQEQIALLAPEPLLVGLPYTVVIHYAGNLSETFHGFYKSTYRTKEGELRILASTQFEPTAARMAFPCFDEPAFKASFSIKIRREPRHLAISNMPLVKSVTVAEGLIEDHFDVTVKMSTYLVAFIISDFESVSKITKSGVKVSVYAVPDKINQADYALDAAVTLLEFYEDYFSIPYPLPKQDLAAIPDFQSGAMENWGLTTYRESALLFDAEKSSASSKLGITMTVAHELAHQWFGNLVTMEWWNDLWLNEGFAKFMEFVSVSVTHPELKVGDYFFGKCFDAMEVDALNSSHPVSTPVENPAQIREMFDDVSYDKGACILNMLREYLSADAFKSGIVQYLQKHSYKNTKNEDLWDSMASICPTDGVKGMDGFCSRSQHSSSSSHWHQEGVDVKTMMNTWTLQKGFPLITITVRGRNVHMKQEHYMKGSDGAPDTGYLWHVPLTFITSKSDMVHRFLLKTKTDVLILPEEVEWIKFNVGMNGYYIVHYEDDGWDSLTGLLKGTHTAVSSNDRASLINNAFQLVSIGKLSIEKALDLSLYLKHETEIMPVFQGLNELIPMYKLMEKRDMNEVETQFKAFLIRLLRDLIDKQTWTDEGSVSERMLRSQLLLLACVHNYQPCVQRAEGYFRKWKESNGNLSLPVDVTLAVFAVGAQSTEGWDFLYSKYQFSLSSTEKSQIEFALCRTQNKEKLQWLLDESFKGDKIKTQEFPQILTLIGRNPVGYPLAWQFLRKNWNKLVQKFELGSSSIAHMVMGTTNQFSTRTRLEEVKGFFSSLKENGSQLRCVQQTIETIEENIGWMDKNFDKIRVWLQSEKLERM
Ecoli rRNA inh = selective bacterial rRNA inhibition in E. coli | E. coli WT GFP vs humanized-ribosome RFP mutants, fluorescence, 24 h; stronger effect = lower value; DMSO median 0, no signal -100 | hit rate 1.6% among 350,000 | GFP signal change (wild-type ribosome), % (test concentration not listed);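 active = significant combined selectivity score with lowered wild-type GFP, culture density cut under 30%, mutant RFP and density less affected; inactive = any of these conditions unmet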
SIRT5 block = sirtuin-5 (human) deacylase inhibition. hit rate 1.1% among 330,000. Q9NXA8. inhibition, % at 15 µM. Purified SirT5, succinyl-peptide AMC, trypsin-coupled fluorescence; in the data active = inhibition above about 15%; inconclusive = no clear call, values can overlap the other calls
AID977621 = wild-type E. coli growth inhibition versus H69 humanized strain – H69 mutant RFP, wild-type GFP, cherry-pick, dose response | activity change, negative = inhibition at 50 µM | fluorescence, 24 h | AID 977621 | 1,900 tested, under 10 active | shares compounds with Ecoli rRNA inh;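 active = Wild-type ribosome reporter drop at least double the humanized mutant ribosome reporter drop, growth loss under a set limit; inconclusive = no clear call, values can overlap the other calls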;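 note: wild-type GFP and H69 mutant RFP strains grown together 50/50 in each well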
AID977628 = E. coli growth inhibition, wild-type GFP versus h24 humanized RFP strain, dose response, h24 mutant RFP vs wild-type GFP, cherry-pick; 1,900 tested, under 10 active; activity change, negative = inhibition at 50 µM; shares compounds with Ecoli rRNA inh; E. coli WT GFP strain growth, fluorescence, 24 h;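 active = compound lowering the normal-ribosome reporter at least twice as much as the humanized-ribosome reporter, growth loss under a set limit; inconclusive = no clear call, values can overlap the other calls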;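 note: wild-type GFP and h24 humanized RFP strains co-cultured 1 to 1 per well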
Active calls of the source: *; ! = repeats disagree.

C[C@H]1CCCCO[C@@H](CN(C)C(=O)Cc2ccccc2)[C@@H](C)CN([C@@H](C)CO)C(=O)c2cc(NS(=O)(=O)c3cccs3)ccc2O1 was read as CFTR F508del cor 0, S100A4 MyoIIA 21, ERAP1 inh 1, Ecoli rRNA inh -4 and SIRT5 block -8.
COc1ccc(-c2ccc(SCc3ccccn3)nn2)cc1OC was read as CFTR F508del cor 3, S100A4 MyoIIA 0, ERAP1 inh 0, Ecoli rRNA inh -17 and SIRT5 block -1.
Screening Cc1nc(N2CCCCC2C)c2c(C)c(C(=O)Nc3cccc(C(F)(F)F)c3)sc2n1 (stereo unspecified) returned CFTR F508del cor 1, S100A4 MyoIIA 5, ERAP1 inh -3, Ecoli rRNA inh 5 and SIRT5 block -5.
O=C(Nc1ccc(Cl)cc1)N[C@@H]1CC[C@H](CCn2cc(Cc3ccccc3)nn2)O[C@@H]1CO was read as CFTR F508del cor -1, S100A4 MyoIIA 5, ERAP1 inh -3, Ecoli rRNA inh -2 and SIRT5 block -2.
O=C(Nc1cccc2c1CCCC2)c1ccco1 was read as CFTR F508del cor 0, S100A4 MyoIIA -6, ERAP1 inh 0, Ecoli rRNA inh -21*, SIRT5 block -6, AID977621 -9.2 and AID977628 -11.
CN(C)C(=O)c1ccc(-c2ccc3c(c2)[C@@H]2[C@@H](CCN2C(=O)c2ccccn2)[C@@H](CO)N3C)cc1 was read as CFTR F508del cor 0 and Ecoli rRNA inh -2.
For COc1ccc(NC(=O)CN(c2ccccc2OC)S(=O)(=O)c2cccs2)cc1Cl the results were CFTR F508del cor 3, S100A4 MyoIIA -4, ERAP1 inh 0, Ecoli rRNA inh -17*, SIRT5 block -3 and AID977621 -11.
`COC(=O)c1cc(-c2ccc(Cl)cc2)n[nH]1` gave CFTR F508del cor 0, S100A4 MyoIIA -4, ERAP1 inh 1 and Ecoli rRNA inh -12.
Screening CCCc1ncc(CN2CCCC(C(=O)Nc3ccc(-c4cccc(OC)c4)cc3)C2)cn1 (stereo unspecified) returned CFTR F508del cor 0, S100A4 MyoIIA -1, ERAP1 inh 2, Ecoli rRNA inh -5 and SIRT5 block 0.
`CC(C)(C)NC(=O)C(c1ccncc1)N(Cc1ccc(F)cc1)C(=O)c1ccc(-c2ccccc2)[nH]1` (stereo unspecified) gave CFTR F508del cor 6, S100A4 MyoIIA -5, ERAP1 inh 0, Ecoli rRNA inh -21*, SIRT5 block -2, AID977621 10 and AID977628 1.3.
Screening O=C(O)CCn1c(SCc2cccc3ccccc23)nc2ccccc21 returned S100A4 MyoIIA -22, ERAP1 inh -1, Ecoli rRNA inh -16*, SIRT5 block -6, AID977621 -11 and AID977628 inconclusive.
`Cc1nnc(SCC(=O)Nc2ccc3c(c2)OCO3)s1` gave CFTR F508del cor -1, S100A4 MyoIIA -4, ERAP1 inh -2, Ecoli rRNA inh 5 and SIRT5 block -2.
CN(Cc1ccc(Cl)s1)C(=O)CNC(=O)CNC(=O)c1ccc(Cl)cc1Cl was read as CFTR F508del cor -3, S100A4 MyoIIA -1, ERAP1 inh -3, Ecoli rRNA inh -27*, SIRT5 block -7 and AID977628 -5.2.
Cc1cccc(-c2noc(-c3ccccc3C(=O)NCc3ccco3)n2)c1 was read as CFTR F508del cor -1, S100A4 MyoIIA -6, ERAP1 inh 0, Ecoli rRNA inh -33*, SIRT5 block -3, AID977621 -17 and AID977628 -14.
Cc1cc(C(=O)Nc2ccc(Cl)cc2)c(C)n1Cc1cccs1 was read as CFTR F508del cor 0, S100A4 MyoIIA -3, ERAP1 inh 0, Ecoli rRNA inh -30*, SIRT5 block -1, AID977621 3.2 and AID977628 -2.5.
For O=C(O)c1cc(-c2ccc(-c3ccc(F)cc3)o2)nc2ccccc12 the results were CFTR F508del cor 1, S100A4 MyoIIA 1, ERAP1 inh -13, Ecoli rRNA inh -38*, SIRT5 block -2 and AID977621 -13.
For O=C(CN1CC[n+]2c(-c3cccs3)csc21)c1ccc(-c2ccccc2)cc1 the results were CFTR F508del cor -1, S100A4 MyoIIA 18, ERAP1 inh -6, Ecoli rRNA inh -41*, SIRT5 block 1, AID977621 0.078 and AID977628 -2.2.
COc1cc(/C=C/C(=O)Nc2cc(S(=O)(=O)N3CCOCC3)ccc2N2CCCC2)cc(OC)c1OC was read as CFTR F508del cor 1, S100A4 MyoIIA -8, ERAP1 inh 1, Ecoli rRNA inh -2 and SIRT5 block 5.
`CCN(CC)S(=O)(=O)c1ccc(N2CCCC2)c(NC(=O)c2ccccc2OC)c1` gave CFTR F508del cor -1, S100A4 MyoIIA -4, ERAP1 inh 0, Ecoli rRNA inh -21*, SIRT5 block -4, AID977621 -16 and AID977628 -9.8.
For O=C(c1ccccc1)C1CN(Cc2ccccc2)CCC1(O)c1ccccc1 (stereo unspecified) the results were CFTR F508del cor 0, S100A4 MyoIIA -5, ERAP1 inh 0, Ecoli rRNA inh -18*, SIRT5 block -2 and AID977621 -0.75.
`COc1cc(CCN(C(=O)c2cc3ccccc3[nH]2)C(c2ccccn2)c2nc3ccccc3[nH]2)cc(OC)c1` (stereo unspecified) gave CFTR F508del cor -1, S100A4 MyoIIA -3, ERAP1 inh -2, Ecoli rRNA inh -26*, SIRT5 block 4, AID977621 -20 and AID977628 -11.
Screening Cc1noc(C)c1NC(=O)Nc1ccc2c(c1)C(=O)N([C@@H](C)CO)C[C@@H](C)[C@@H](CN(C)C(=O)Nc1ccc3c(c1)OCO3)OCCCC[C@@H](C)O2 returned CFTR F508del cor 0, S100A4 MyoIIA -1, ERAP1 inh -1, Ecoli rRNA inh -1, SIRT5 block 8, AID977621 -0.24 and AID977628 inconclusive.
Screening O=C(c1ccncc1)N1CC(=O)N2[C@H](C1)[C@@H](c1ccc(-c3ccccc3F)cc1)[C@@H]2CO returned CFTR F508del cor -2, S100A4 MyoIIA 5, ERAP1 inh 4, Ecoli rRNA inh -1 and SIRT5 block -1.
Screening COc1cc2c(cc1O)C=[N+](Cc1cccc(OC(F)(F)F)c1)CC2 returned CFTR F508del cor 1, S100A4 MyoIIA -2, ERAP1 inh 6 and SIRT5 block 2.
